Drawing on ChEMBL document CHEMBL1148785, “Second generation tetrahydroquinoline-based protein farnesyltransferase inhibitors as antimalarials” (J Med Chem, 2007), this text covers inhibition and EC50 for 32 compounds.

The subject of test [1] is Plasmodium falciparum. Put plainly: Inhibition of Plasmodium falciparum protein farnesyltransferase at 0.5 nM by scintillation proximity assay. Background: SPA uses beads or plates that emit light when radiolabelled molecules are held near them.
Test [2] relates to Plasmodium falciparum. Put plainly: Inhibition of Plasmodium falciparum protein farnesyltransferase at 50 nM by scintillation proximity assay.
In test [3] the test system is Plasmodium falciparum. Put plainly: Inhibition of Plasmodium falciparum protein farnesyltransferase at 5 nM by scintillation proximity assay.
Test [4] relates to Plasmodium falciparum. Put plainly: Antimalarial activity against Plasmodium falciparum 3D7. The format is functional. To be noted: Plasmodium falciparum, 3D7; read-out: ED50 (the source's name). The gist of the method:
(§1)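 Asynchronous culture in type A+ erythrocytes at 0.5% parasitemia and 0.5% hematocrit, grown in RPMI-1640 with 20% heat-inactivated human A+ plasma. Compound was serially diluted from a top final 5 µM, with DMSO vehicle as 100% growth. Plates ran 48 h at 37 °C under 5% CO2/5% O2/90% N2, then [3H]-hypoxanthine (0.3 µCi) for 24 h. Filter-harvested counts were corrected for the uninfected-RBC background. ED50 by linear regression; duplicates averaged.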

Test [5] relates to Plasmodium falciparum. The test can be described thus: Antimalarial activity against Plasmodium falciparum K1. Type of test: functional. Conditions: Plasmodium falciparum, K1; read-out: ED50 (the source's name). The gist of the method: as §1

Usually inhibition stands for the share of the control response that was lost under treatment. A high value points to a response far below the control. With `Cn1cncc1CN1CC(N(Cc2ccc(S(C)(=O)=O)cc2)S(=O)(=O)c2ccccc2)Cc2cc(C#N)ccc21` (stereo not given), the inhibition in test [1] was found to be 38%; in test [2], 99%; in test [3] it was 91%. Besides, the EC50 is 165 nM in test [4] and 330 nM in test [5].
For `Cn1cnc(S(=O)(=O)N(Cc2ccc3c(c2)OCCS3(=O)=O)C2Cc3cc(C#N)ccc3N(Cc3cncn3C)C2)c1` (stereo not given) the same measures were 66%, 99%, 99%, 20 nM and < 20 nM.
For `Cn1cnc(CN2CC(N(Cc3ccc(C(F)(F)F)o3)S(=O)(=O)c3cn(C)cn3)Cc3cc(-c4ccccc4)ccc32)c1` (stereo not given) the same measures were 0%, 88%, 46%, 4600 nM and 3500 nM.
For `Cn1cncc1CN1CC(N(CCc2ccccc2C(F)(F)F)S(=O)(=O)c2ccccn2)Cc2cc(C#N)ccc21` (stereo not given) the same measures were 1%, 95%, 53%, 300 nM and 1500 nM.
For `CCCS(=O)(=O)N(Cc1ccccc1F)C1Cc2cc(C#N)ccc2N(Cc2cncn2C)C1` (stereo not given), the results for the inhibition in test [1], in test [2] and in test [3] were 11%, 41% and 16%, respectively. The EC50 in test [4] stood at 1200 nM; in test [5] it was 3050 nM.
For `Cn1cncc1CN1CC(N(CCOc2cccc3c2OCCO3)S(=O)(=O)c2ccccn2)Cc2cc(C#N)ccc21` (stereo not given) the same measures were 10%, 88%, 41%, 810 nM and 1450 nM.
Taken in the same sequence, the figures for `Cn1cnc(S(=O)(=O)N(Cc2cc3nsnc3cc2Cl)C2Cc3cc(C#N)ccc3N(Cc3cncn3C)C2)c1` (stereo not given) were 0%, 90%, 58%, 3000 nM and 3750 nM.
Taken in the same sequence, the figures for `Cn1cnc(CN2CC(N(CCNC(=O)OC(C)(C)C)S(=O)(=O)c3cn(C)cn3)Cc3cc(-c4ccccc4)ccc32)c1` (stereo not given) were 18%, 98%, 81%, 2400 nM and 750 nM.
With `CCS(=O)(=O)N1CCC(CN(C2Cc3cc(C#N)ccc3N(Cc3cncn3C)C2)S(=O)(=O)c2ccccn2)CC1` (stereo not given), the inhibition turned out to be 94% in test [1], 98% in test [2] and 56% in test [3]. Further, the EC50 in test [4] came out at 75 nM; in test [5], 55 nM.
Taken in the same sequence, the figures for `Cc1oncc1CN(C1Cc2cc(-c3ccccc3)ccc2N(Cc2cn(C)cn2)C1)S(=O)(=O)c1cn(C)cn1` (stereo not given) were 0%, 79%, 26%, 3000 nM and 3700 nM.
In the case of `Cn1cncc1CN1CC(N(CCn2ccnc2)S(=O)(=O)c2ccccn2)Cc2cc(C#N)ccc21` (stereo not given), the results for the inhibition in test [1], in test [2] and in test [3] were 67%, 95% and 91%, respectively. In addition, the EC50 in test [4] turned out to be 12 nM; in test [5], 16 nM.
Taken in the same sequence, the figures for `C/C=C/C=C\C=C\CN(C1Cc2cc(C#N)ccc2N(Cc2cncn2C)C1)S(=O)(=O)c1ccccn1` (stereo not given) were 32%, 98%, 87%, 700 nM and 700 nM.
Consider `CN(CCCN(C1Cc2cc(C#N)ccc2N(Cc2cncn2C)C1)S(=O)(=O)c1ccccn1)C(=O)OC(C)(C)C` (stereo not given), for which the inhibition in test [1] was determined as 35%; in test [2], 86%; in test [3], 80%. Further, the EC50 in test [4] turned out to be 130 nM; in test [5], 170 nM.
For `Cn1cncc1CN1CC(N(CC2CCN(C(=O)Nc3ccc(Br)cc3)CC2)S(=O)(=O)c2ccccn2)Cc2cc(C#N)ccc21` (stereo not given) the same measures were 0%, 38%, 0%, 3000 nM and 2800 nM.
For `Cn1cc(S(=O)(=O)N(Cc2ccc(S(C)(=O)=O)cc2)C2Cc3cc(C#N)ccc3N(Cc3cncn3C)C2)cn1` (stereo not given) the same measures were 36%, 97%, 88%, 75 nM and 60 nM.
Taken in the same sequence, the figures for `Cn1cncc1CN1CC(N(CCCN)S(=O)(=O)c2ccccn2)Cc2cc(C#N)ccc21` (stereo not given) were 0%, 32%, 7%, > 5000 nM and > 5000 nM.
With `Cn1cnc(S(=O)(=O)N(Cc2ccc(-n3cccc3)cc2)C2Cc3cc(C#N)ccc3N(Cc3cncn3C)C2)c1` (stereo not given), the inhibition in test [1] turned out to be 9%; in test [2], 99%; in test [3] it was 90%. The EC50 was found to be 68 nM in test [4] and 65 nM in test [5].
Regarding `Cn1cncc1CN1CC(N(CCN)S(=O)(=O)c2ccccn2)Cc2cc(C#N)ccc21` (stereo not given), the values for the inhibition in test [1], in test [2] and in test [3] were 6%, 65% and 11%, respectively. Besides, the EC50 is 2700 nM in test [4] and > 5000 nM in test [5].
For `COCCCN(C1Cc2cc(C#N)ccc2N(Cc2cncn2C)C1)S(=O)(=O)c1ccccn1` (stereo not given) the same measures were 18%, 93%, 64%, 230 nM and 1000 nM.
Taken in the same sequence, the figures for `COC(=O)CN(C1Cc2cc(-c3ccccc3)ccc2N(Cc2cn(C)cn2)C1)S(=O)(=O)c1cn(C)cn1` (stereo not given) were 37%, 99%, 87%, 375 nM and 350 nM.
For `Cn1cncc1CN1CC(N(Cc2ccc(S(C)(=O)=O)cc2)S(=O)(=O)c2ccccc2Cl)Cc2cc(C#N)ccc21` (stereo not given) the same measures were 16%, 99%, 87%, 400 nM and 800 nM.
For `Cn1cncc1CN1CC(N(CC2CCN(C(=O)c3cccs3)CC2)S(=O)(=O)c2ccccn2)Cc2cc(C#N)ccc21` (stereo not given), the inhibition in test [1] came out at 87%; in test [2], 99%; in test [3], 35%. Further, the EC50 stood at 70 nM in test [4] and 81 nM in test [5].
Taken in the same sequence, the figures for `Cn1cncc1CN1CC(N(CCCCCC(N)=O)S(=O)(=O)c2ccccn2)Cc2cc(C#N)ccc21` (stereo not given) were 4%, 81%, 32%, 300 nM and 250 nM.
On to `Cn1cncc1CN1CC(N(Cc2ocnc2-c2ccccc2)S(=O)(=O)c2ccccn2)Cc2cc(C#N)ccc21` (stereo not given), for which the inhibition in test [1] is 19%; in test [2], 98%; in test [3], 82%. For the same compound, the EC50 in test [4] is 51 nM; in test [5] it was 210 nM.
Taken in the same sequence, the figures for `CC(C)NC(=O)c1ccc2c(c1)CC(N(CC(=O)NC(C)(C)C)S(=O)(=O)c1cn(C)cn1)CN2Cc1cncn1C` (stereo not given) were 14%, 46%, 7%, 4000 nM and 2600 nM.
On to `CCCS(=O)(=O)N(CC1CCN(C(=O)OC)CC1)C1Cc2cc(C#N)ccc2N(Cc2cncn2C)C1` (stereo not given), for which the inhibition in test [1] was 1%; in test [2], 55%; in test [3], 22%. Besides, the EC50 in test [4] stood at 1100 nM; in test [5] it was 1800 nM.
Taken in the same sequence, the figures for `Cn1cncc1CN1CC(N(CC2CCN(C(=O)OCC(F)(F)F)CC2)S(=O)(=O)c2ccccn2)Cc2cc(C#N)ccc21` (stereo not given) were 91%, 91%, 47%, 65 nM and 75 nM.
Consider `Cn1cncc1CN1CC(N(CC2CCN(S(=O)(=O)c3ccccc3)CC2)S(=O)(=O)c2ccccn2)Cc2cc(C#N)ccc21` (stereo not given), for which the inhibition in test [1] worked out at 67%; in test [2], 96%; in test [3] it was 7%. Further, the results for the EC50 in test [4] and in test [5] were 275 nM and 280 nM, respectively.
For `Cn1cnc(CN2CC(N(CCS(C)(=O)=O)S(=O)(=O)c3cn(C)cn3)Cc3cc(-c4ccccc4)ccc32)c1` (stereo not given) the same measures were 29%, 99%, 91%, 400 nM and 700 nM.
For `Cn1cncc1CN1CC(N(CC2CCN(C(=O)NC(C)(C)C)CC2)S(=O)(=O)c2ccccn2)Cc2cc(C#N)ccc21` (stereo not given) the same measures were 84%, 98%, 28%, 320 nM and 150 nM.
For `CC(=O)OCC(=O)N(Cc1ccccc1F)C1Cc2cc(C#N)ccc2N(Cc2cncn2C)C1` (stereo not given) the same measures were 0%, 33%, 0%, 690 nM and 750 nM.
`Cn1cc(S(=O)(=O)N(Cc2ccccc2F)C2Cc3cc(C#N)ccc3N(Cc3cncn3C)C2)cn1` (stereo not given): the inhibition in test [1] was found to be 23%; in test [2], 94%; in test [3], 62%. The EC50 in test [4] and in test [5] was 175 nM each time.
